Test results: ChEMBL document CHEMBL1122033, “Chemistry and hypoglycemic activity of N-[[(Dialkylamino)alkoxy]phenyl]benzamidines” (J Med Chem, 1982)
Several values for one entry are separate records, joined by “and”; a condition that tells them apart may be missing. Identical values can stand only once.

What was measured:
Cavia porcellus [1] = test: Evaluated in normal, fasted guinea pig for the percentage reduction in blood glucose level as compared to pretreatment blood glucose values at a dose of 100 mg of free base / kg body weight administered orally; type: functional
How it was run: (§1)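 Male and female Hartley guinea pigs, 450–500 g, were food-deprived (water allowed) 18 h and split by sex into groups of four. A zero-time blood sample was taken by cardiac puncture, then drug was given, and blood was drawn again 5 h later. Percent reduction in blood glucose is relative to pretreatment values.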

Monkey [2] = test: Evaluated in normal, fasted monkey for the percentage reduction in blood glucose level as compared to pretreatment blood glucose values at a dose of 70 mg of free base / kg body weight administered orally; type: functional, Cercopithecidae
How it was run: (§2)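 Male and female rhesus monkeys (2–3 kg) were food-deprived, with water, for 18 h. Pretreatment blood was taken from the popliteal vein. Dosing was oral by stomach tube, with repeat sampling 5 h post-dose. Results are percent reduction in blood glucose relative to pretreatment values.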

Rattus norvegicus [3] = test: Evaluated in glucose-primed, fasted rat for the percentage reduction in blood glucose level as compared to control groups at a dose of 50 mg of free base / kg body weight administered orally; type: functional
How it was run: (§3)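 Male Sprague–Dawley rats, 140–150 g, groups of six, fasted 16 h. Each rat got 100 mg glucose s.c. in 0.5 mL isotonic NaCl, then the test agent at once orally as an aqueous carboxymethylcellulose suspension (0.5 mL); controls got vehicle. At 2 h, under light ether, blood was taken by cardiac puncture. Glucose was read by Autoanalyzer (Hoffman method). Values are percent difference from vehicle controls.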

[4] = (§4) Lethal dose required to produce 50% lethality in male and female carworth farms CF-1 strain mice weighing 16-25 g administered orally; settings: both, CF-1, in vivo, po
[5] = Lethal dose required to produce 50% lethality in male and female carworth farms CF-1 strain mice weighing 16-25 g administered intraperitoneally; type: toxicity, organism-based; settings: both, CF-1, mouse, in vivo, ip
How it was run: (§5)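 Four mice per dose level. Drug dissolved in distilled water and suspended in 0.5% carboxymethylcellulose or 0.5% gelatin, with pH adjusted by 1 N HCl or 1 N NaOH where the drug tolerated it. Doses logarithmically spaced, given orally or intraperitoneally. Mice observed 7 days after dosing. LD50 derived by the Bliss method, expressed in mg/kg.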

Rattus norvegicus [6] = test: Evaluated in glucose-primed, fasted rat for the percentage reduction in blood glucose level as compared to control groups at a dose of 10 mg of free base / kg body weight administered orally; type: functional; how it was run: as §3
Monkey [7] = test: Evaluated in normal, fasted monkey for the percentage reduction in blood glucose level as compared to pretreatment blood glucose values at a dose of 60 mg of free base / kg body weight administered orally; type: functional, Cercopithecidae; how it was run: as §2
Rattus norvegicus [8] = test: Evaluated in alloxanized, diabetic rat for the percentage reduction in blood glucose level as compared to pretreatment blood glucose values at a dose of 200 mg of free base / kg body weight administered orally; type: functional
How it was run: (§6)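 Three days later, rats positive for urine glucose (reagent strip) formed groups of six. Tail-vein blood was taken before oral dosing and again at 5 h. Percent reduction is versus pretreatment glucose.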

Monkey [9] = test: Evaluated in normal, fasted monkey for the percentage reduction in blood glucose level as compared to pretreatment blood glucose values at a dose of 25 mg of free base / kg body weight administered orally; type: functional, Cercopithecidae; how it was run: as §2
Rattus norvegicus [10] = test: Compound was evaluated for the blood sugar lowering (hypoglycemic activity ) in the glucose-primed rat at a dose of 50 mg of base/kg; type: functional; how it was run: as §3
Rattus norvegicus [11] = test: Evaluated in glucose-primed, fasted rat for the percentage reduction in blood glucose level as compared to control groups at a dose of 25 mg of free base / kg body weight administered orally; type: functional; how it was run: as §3
Rattus norvegicus [12] = test: Evaluated in glucose primed, adrenalectomized rat for the percentage reduction in blood glucose level as compared to pretreatment blood glucose values at a dose of 25 mg of free base / kg body weight administered orally; type: functional
How it was run: (§7)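 Male Sprague–Dawley rats were adrenalectomized 7 days before testing, fasted 16 h, and given 100 mg glucose s.c. per rat. Drug was given orally at once; controls received an equal volume of saline. Blood was taken by cardiac puncture after 2 h. Percent reduction in blood glucose is versus pretreatment values.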

Monkey [13] = test: Evaluated in normal, fasted monkey for the percentage reduction in blood glucose level as compared to pretreatment blood glucose values at a dose of 50 mg of free base / kg body weight administered orally; type: functional, Cercopithecidae; how it was run: as §2
Rattus norvegicus [14] = test: Evaluated in alloxanized, diabetic rat for the percentage reduction in blood glucose level as compared to pretreatment blood glucose values at a dose of 100 mg of free base / kg body weight administered orally; type: functional; how it was run: as §6
Rattus norvegicus [15] = test: Compound was evaluated for the blood sugar lowering (hypoglycemic activity) in the glucose-primed rat at a dose of 100 mg/kg; Increase in blood sugar level.; type: functional; how it was run: as §3
[16] = Lethality in 50% (LD50) of male and female CF-1 strain mice weighing 16-25g, intraperitoneal administration; type: ADME, organism-based; settings: both, CF-1, mouse, in vivo, ip; how it was run: as §5
[17] = Dose that produces lethality in 50% (LD50) of male and female carworth farms CF-1 strain mice weighing 16-25 g oral (po) route of administration; type: ADME, organism-based; settings: both, CF-1, mouse, in vivo; how it was run: as §5
Cavia porcellus [18] = test: Evaluated in normal, fasted guinea pig for the percentage reduction in blood glucose level after 5 hr as compared to pretreatment blood glucose values at a dose of 100 mg of free base / kg body weight administered orally; type: functional; how it was run: as §1
Cavia porcellus [19] = test: Evaluated in normal, fasted guinea pig for the percentage reduction in blood glucose level after 5 hr as compared to pretreatment blood glucose values at a dose of 160 mg of free base / kg body weight administered orally; type: functional; how it was run: as §1
Rattus norvegicus [20] = test: Evaluated in glucose-primed, fasted rat for the percentage reduction in blood glucose level after 2 h as compared to control groups at a dose of 25 mg of free base / kg body weight administered orally; type: functional; how it was run: as §3
Cavia porcellus [21] = test: Evaluated in normal, fasted guinea pig for the percentage reduction in blood glucose level after 5 hr as compared to pretreatment blood glucose values at a dose of 150 mg of free base / kg body weight administered orally; type: functional; how it was run: as §1
Rattus norvegicus [22] = test: Evaluated in glucose-primed, fasted rat for the percentage reduction in blood glucose level after 2 hr as compared to control groups at a dose of 10 mg of free base / kg body weight administered orally; type: functional; how it was run: as §3
Rattus norvegicus [23] = test: Evaluated in glucose primed, adrenalectomized rat for the percentage reduction in blood glucose level after 2 hr as compared to pretreatment blood glucose values at a dose of 20 mg of free base / kg body weight administered orally; type: functional; how it was run: as §7
Rattus norvegicus [24] = test: Evaluated in glucose-primed, fasted rat for the percentage reduction in blood glucose level after 2 hr as compared to control groups at a dose of 500 mg of free base / kg body weight administered orally; type: functional; how it was run: as §3
Monkey [25] = test: Evaluated in normal, fasted monkey for the percentage reduction in blood glucose level after 5 hr as compared to pretreatment blood glucose values at a dose of 20 mg of free base / kg body weight administered orally; type: functional, Cercopithecidae; how it was run: as §2
Monkey [26] = test: Evaluated in normal, fasted monkey for the percentage reduction in blood glucose level after 5 hr as compared to pretreatment blood glucose values at a dose of 40 mg of free base / kg body weight administered orally; type: functional, Cercopithecidae; how it was run: as §2
Rattus norvegicus [27] = test: Evaluated in glucose primed, adrenalectomized rat for the percentage reduction in blood glucose level after 2 hr as compared to pretreatment blood glucose values at a dose of 10 mg of free base / kg body weight administered orally; type: functional; how it was run: as §7
Cavia porcellus [28] = test: Evaluated in normal, fasted guinea pig for the percentage reduction in blood glucose level after 5 hr as compared to pretreatment blood glucose values at a dose of 125 mg of free base / kg body weight administered orally; type: functional; how it was run: as §1
Rattus norvegicus [29] = test: Evaluated in glucose-primed, fasted rat for the percentage reduction in blood glucose level after 2 hr as compared to control groups at a dose of 250 mg of free base / kg body weight administered orally; type: functional; how it was run: as §3
[30] = Dose that produces lethality in 50% (LD50) of male and female carworth farms CF-1 strain mice weighing 16-25 g intraperitoneal (ip) route of administration; type: ADME, organism-based; settings: both, CF-1, mouse, in vivo; how it was run: as §5
Rattus norvegicus [31] = test: Blood sugar lowering (hypoglycemic activity) in the glucose-primed rat at a dose of 100 mg/kg; Decrease in blood sugar level.; type: functional; how it was run: as §3
Rattus norvegicus [32] = test: Evaluated in alloxanized, diabetic rat for the percentage reduction in blood glucose level as compared to pretreatment blood glucose values at a dose of 150 mg of free base / kg body weight administered orally; type: functional; how it was run: as §6
[33] = as §4; type: toxicity, organism-based; settings: both, CF-1, mouse, in vivo, po; how it was run: as §5
Cavia porcellus [34] = test: Evaluated in normal, fasted guinea pig for the percentage reduction in blood glucose level as compared to pretreatment blood glucose values at a dose of 100 mg of free base / kg body weight administered orally
Rattus norvegicus [35] = test: Evaluated in glucose-primed, fasted rat for the percentage reduction in blood glucose level as compared to control groups at a dose of 100 mg of free base / kg body weight administered orally; type: functional; how it was run: as §3
Rattus norvegicus [36] = test: Evaluated in glucose-primed, fasted rat for the percentage reduction in blood glucose level as compared to control groups at a dose of 150 mg of free base / kg body weight administered orally; type: functional; how it was run: as §3
Rattus norvegicus [37] = test: Evaluated for the blood sugar lowering (hypoglycemic activity ) in the glucose-primed rat at a dose of 100 mg/kg; type: functional; how it was run: as §3

Br.CC(C)N(CCCOc1ccc(N/C(=N\c2ccccc2)c2ccccc2)cc1)C(C)C
Reduction (Cavia porcellus [1]): 33.5% and 20% | Reduction (Monkey [2]): 39% | Reduction (Rattus norvegicus [3]): 32.2% | LD50 [4]: 347 mg/kg | LD50 [5]: 140 mg/kg | Reduction (Rattus norvegicus [6]): 10.9% | Reduction (Monkey [7]): 32.3% | Reduction (Rattus norvegicus [8]): 21.5% | Reduction (Monkey [9]): 0% | Change (Rattus norvegicus [10]): 32.2% | Reduction (Rattus norvegicus [11]): 21.2% | Reduction (Rattus norvegicus [12]): 30.6% | Reduction (Monkey [13]): 26.5% | Reduction (Rattus norvegicus [14]): 15%

Br.c1ccc(/N=C(\Nc2ccc(OCCN3CCCC3)cc2)c2ccccc2)cc1
Change (Rattus norvegicus [15]): 35% | LD50 [16]: 117 mg/kg | LD50 [17]: 500 mg/kg

Cc1ccc(S(=O)(=O)NC(=O)NN2CCCCCC2)cc1 [TOLAZAMIDE]
Reduction (Cavia porcellus [18]): 33.5% | Reduction (Cavia porcellus [19]): 25% | Reduction (Rattus norvegicus [20]): 50% | Reduction (Cavia porcellus [21]): 30.4% | Reduction (Rattus norvegicus [22]): 28.1% | Reduction (Rattus norvegicus [23]): 85.6% | Reduction (Rattus norvegicus [24]): 51.1% | Reduction (Monkey [25]): 11% | Reduction (Monkey [26]): 26.7% | Reduction (Rattus norvegicus [27]): 75.8% | Reduction (Cavia porcellus [28]): 26.7% | Reduction (Rattus norvegicus [14]): 0% | Reduction (Rattus norvegicus [29]): 42.9%

CC(C)N(CCc1ccc(/C(=N\c2ccccc2)Nc2ccccc2)cc1)C(C)C.Cl
LD50 [17]: 587 mg/kg | LD50 [30]: 160 mg/kg | Change (Rattus norvegicus [31]): 32.4%

Br.CC(C)N(CCOc1ccc(N/C(=N\c2ccccc2)c2ccccc2)cc1)C(C)C
Reduction (Rattus norvegicus [32]): 37.3% | LD50 [33]: 900 mg/kg | Reduction (Rattus norvegicus [3]): 12.9% | LD50 [5]: 273 mg/kg | Reduction (Monkey [7]): 45% | Reduction (Cavia porcellus [34]): 10.6% | Reduction (Monkey [9]): 0% | Reduction (Rattus norvegicus [35]): 31.2% | Change (Rattus norvegicus [31]): 31.2% | Reduction (Rattus norvegicus [12]): 33.4% | Reduction (Monkey [13]): 31.9% | Reduction (Rattus norvegicus [14]): 16.5% | Reduction (Rattus norvegicus [36]): 32%

CC(C)N(CCOc1ccc(N/C(=N\c2cccc(C(F)(F)F)c2)c2ccccc2)cc1)C(C)C.Cl
LD50 [16]: 400 mg/kg | Change (Rattus norvegicus [37]): 0% | LD50 [17]: 1000 mg/kg
